The test system of assay [1] is Alcaligenes faecalis. The assay is described as follows: Activity of Alcaligenes faecalis PER2 beta lactamase. Summed up:
(§1)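 Purified recombinant PER-2 (expressed in E. coli BL21(DE3) from pET28a(+), IPTG-induced, Q-Sepharose purified). β-Lactam hydrolysis was followed spectrophotometrically at 30°C. For good substrates, Km and kcat came from initial rates. […] For poor substrates, kcat came from complete hydrolysis time courses.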

The test system of assay [2] is Escherichia coli. The assay is described as follows: Antimicrobial activity against Escherichia coli CAG12177 by agar dilution method. The format is functional. Summed up: (§2)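 MICs were determined by agar dilution following CLSI guidelines, with inoculum applied by a Steers multipoint inoculator.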
Assay [3] concerns Alcaligenes faecalis. As to the kind of experiment: Ratio of Kcat to Km of Alcaligenes faecalis PER2 beta lactamase. An outline of the steps: as §1
The subject of assay [4] is Escherichia coli. As to the kind of experiment: Antimicrobial activity against Escherichia coli 33587-TC9 by agar dilution method. Format: functional. Summed up: as §2
For another assay, the system named is Citrobacter freundii. As to the kind of experiment: Antimicrobial activity against Citrobacter freundii 33587 isolate by agar dilution method. The format is functional. Summed up: as §2
Background: In agar dilution the substance is mixed into plates at graded concentrations.

For assay [5], the target named is T1, PER-2 beta-lactamase (Citrobacter freundii) (UniProt A2RP81).
T1 sequence (whole entry): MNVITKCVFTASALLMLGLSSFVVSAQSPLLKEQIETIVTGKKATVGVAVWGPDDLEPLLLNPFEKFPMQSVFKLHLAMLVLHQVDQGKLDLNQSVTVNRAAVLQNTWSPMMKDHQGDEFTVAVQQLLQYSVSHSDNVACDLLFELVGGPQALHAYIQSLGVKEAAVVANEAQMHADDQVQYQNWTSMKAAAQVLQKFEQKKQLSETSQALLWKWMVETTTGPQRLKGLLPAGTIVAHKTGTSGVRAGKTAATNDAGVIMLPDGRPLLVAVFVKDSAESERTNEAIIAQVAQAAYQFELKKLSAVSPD
As to the kind of experiment: Ratio of Kcat to Km of Citrobacter freundii PER2 beta lactamase relative to cephalothin. An outline of the steps:
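Purified recombinant PER-2 (E. coli BL21(DE3) expression, Q-Sepharose purification) was assayed spectrophotometrically at 30°C in 500 μl. kcat and Km came from initial steady-state rates.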

Another assay addresses T2, PER-2 beta-lactamase (Citrobacter freundii, UniProt A2RP81).
T2 sequence (A2RP81 whole entry): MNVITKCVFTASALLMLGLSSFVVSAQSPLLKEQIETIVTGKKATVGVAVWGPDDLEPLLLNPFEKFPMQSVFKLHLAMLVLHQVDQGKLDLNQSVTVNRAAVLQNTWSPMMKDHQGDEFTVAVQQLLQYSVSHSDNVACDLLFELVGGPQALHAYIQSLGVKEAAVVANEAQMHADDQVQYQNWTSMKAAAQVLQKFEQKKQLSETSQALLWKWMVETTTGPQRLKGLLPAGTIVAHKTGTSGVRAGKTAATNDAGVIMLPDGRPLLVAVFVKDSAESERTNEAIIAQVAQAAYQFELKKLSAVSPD
The assay is described as follows: Inhibition of Citrobacter freundii PER2 beta lactamase. Summed up: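 Purified recombinant PER-2 was incubated with the drug plus 100 μM nitrocefin as reporter substrate in 500 μl at 30°C. Residual enzyme activity was read spectrophotometrically. Apparent Km values were derived as competitive inhibitor constants (Ki).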

Values after ≈ are worked out from the molar mass of the structure shown.

In general, Km refers to the concentration of substrate that gives half-maximal velocity. By MIC is commonly meant the lowest concentration found to suppress growth. A high value points to a need for much substance. One may read the kcat/Km as the second-order rate constant that governs catalysis at low substrate concentration. With `CC(C)(O/N=C(\C(=O)N[C@@H]1C(=O)N2C(C(=O)[O-])=C(C[n+]3ccccc3)CS[C@H]12)c1csc(N)n1)C(=O)O` [CEFTAZIDIME], the Km in the assay with Alcaligenes faecalis [1] amounted to 806 µM. Moreover, the MIC with Escherichia coli [2] was ≤ 0.063 µg/mL; in the assay on Escherichia coli [4] it was > 128 µg/mL; against Citrobacter freundii it was 128 µg/mL (≈ 234 µM). The kcat/Km in the assay on Alcaligenes faecalis [3] is 30000 M⁻¹ s⁻¹. The Activity in assay [5] amounted to 64%.
The Ki is the equilibrium dissociation constant of an inhibitor or competing ligand from its target. A lower Ki goes with higher affinity. On to `CCN1CCN(C(=O)N[C@@H](C(=O)N[C@@H]2C(=O)N3[C@@H]2SC(C)(C)[C@@H]3C(=O)O)c2ccccc2)C(=O)C1=O` [PIPERACILLIN], for which affinity at PER-2 beta-lactamase was put at a Ki of 200 nM. Moreover, the MIC turned out to be 0.063 µg/mL (≈ 0.122 µM) in the assay with Escherichia coli [2], 256 µg/mL (≈ 495 µM) with Escherichia coli [4] and 256 µg/mL (≈ 495 µM) in the assay on Citrobacter freundii. Moreover, in assay [5], the Activity worked out at 30%.
Turning to `CC1(C)S[C@@H]2[C@H](NC(=O)Cc3ccccc3)C(=O)N2[C@H]1C(=O)O`, the Activity in assay [5] is 18%.
On PER-2 beta-lactamase, `C[C@@H](O)[C@H]1C(=O)N2C(C(=O)O)=C(SCCNC=N)C[C@H]12` [IMIPENEM ANHYDROUS] displayed a Ki of 60 nM. Also, the figures for the MIC against Escherichia coli [2], against Escherichia coli [4] and against Citrobacter freundii were ≤ 0.063 µg/mL, 0.125 µg/mL (≈ 0.418 µM) and 0.063 µg/mL (≈ 0.21 µM), respectively.
For the molecule `CO/N=C(\C(=O)N[C@@H]1C(=O)N2C(C(=O)O)=C(COC(C)=O)CS[C@H]12)c1csc(N)n1` [CEFOTAXIME], the minimum inhibitory concentration (MIC) against Escherichia coli [2] was ≤ 0.063 µg/mL; against Escherichia coli [4] it was 64 µg/mL (≈ 141 µM); in the assay with Citrobacter freundii it was 64 µg/mL (≈ 141 µM). For the same molecule, the Activity in assay [5] came out at 113%.
Regarding `NC[C@H]1O[C@H](O[C@H]2[C@H](O)[C@@H](O[C@H]3O[C@H](CO)[C@@H](O)[C@H](N)[C@H]3O)[C@H](N)C[C@@H]2N)[C@H](O)[C@@H](O)[C@@H]1O` [KANAMYCIN], the results for the MIC with Escherichia coli [2], against Escherichia coli [4] and in the assay on Citrobacter freundii were ≤ 0.25 µg/mL, > 128 µg/mL and > 128 µg/mL, respectively.
In the case of `CC(=O)OCC1=C(C(=O)O)N2C(=O)[C@@H](NC(=O)Cc3cccs3)[C@H]2SC1` [CEPHALOTHIN], the MIC is 0.5 µg/mL (≈ 1.26 µM) with Escherichia coli [2], > 512 µg/mL against Escherichia coli [4] and 512 µg/mL (≈ 1290 µM) against Citrobacter freundii. The Activity in assay [5] is 100%.
Taken in the same sequence, the figures for `CC1(C)S[C@@H]2[C@H](NC(=O)[C@H](N)c3ccccc3)C(=O)N2[C@H]1C(=O)O` [AMPICILLIN] were 0.25 µg/mL (≈ 0.715 µM), > 512 µg/mL, > 512 µg/mL and 49%.
Consider `O=C(Cc1cccs1)N[C@@H]1C(=O)N2C(C(=O)O)=C(/C=C/c3ccc([N+](=O)[O-])cc3[N+](=O)[O-])CS[C@H]12`, for which the Activity in assay [5] worked out at 224%.

These data come from ChEMBL document CHEMBL1150790, “Biochemical characterization of PER-2 and genetic environment of blaPER-2” (Antimicrob Agents Chemother, 2007).
